The results in this text go back to ChEMBL document CHEMBL4138155, “Design, synthesis and biochemical evaluation of novel multi-target inhibitors as potential anti-Parkinson agents” (Eur J Med Chem, 2018).

Data set [1] concerns the target T1, Amine oxidase [flavin-containing] B (Homo sapiens, UniProt P27338).
T1 sequence (P27338 whole entry): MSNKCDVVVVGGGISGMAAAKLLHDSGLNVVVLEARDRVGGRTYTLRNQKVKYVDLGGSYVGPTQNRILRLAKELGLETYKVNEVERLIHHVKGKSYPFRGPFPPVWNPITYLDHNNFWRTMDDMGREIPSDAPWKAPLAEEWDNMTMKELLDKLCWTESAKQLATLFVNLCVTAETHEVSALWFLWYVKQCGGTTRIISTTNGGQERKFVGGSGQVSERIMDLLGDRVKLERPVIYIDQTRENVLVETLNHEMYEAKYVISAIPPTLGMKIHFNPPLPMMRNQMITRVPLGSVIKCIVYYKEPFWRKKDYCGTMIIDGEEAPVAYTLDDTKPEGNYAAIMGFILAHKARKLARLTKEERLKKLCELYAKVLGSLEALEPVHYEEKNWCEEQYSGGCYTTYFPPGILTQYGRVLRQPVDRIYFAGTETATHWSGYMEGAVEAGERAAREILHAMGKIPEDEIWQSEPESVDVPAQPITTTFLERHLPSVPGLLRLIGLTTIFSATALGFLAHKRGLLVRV
Nature of the data set: Inhibition of recombinant human MAO-B assessed as residual activity at 4 times IC50 using kynuramine as substrate pre-incubated for 15 mins substrate addition measured after 20 mins by fluorescence assay relative to control.

Data set [2] is described as follows: Antioxidant activity assessed as ferric ion reducing activity using Fe3+-TPTZ after 30 mins by FRAP assay. It is filed as functional. In outline:
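FRAP reagent: acetate buffer (0.3 M, pH 3.6), TPTZ (10 mM) in 40 mM HCl and FeCl3 (20 mM), 10:1:1 v/v/v. Sample added, 30 min at room temperature, absorbance at 593 nm. Expressed as EC50.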

Data set [3] in a line: Antioxidant activity assessed as total antioxidant capacity after 90 mins by phosphomolybdenum method. It is filed as functional. A digest of the protocol:
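Sample combined with reagent of 0.6 M sulphuric acid, 28 mM sodium phosphate and 4 mM ammonium molybdate; heated 90 min at 95 °C, absorbance at 695 nm. EC50 = concentration giving absorbance 0.5; trolox as reference.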

The target of data set [4] is Cholinesterase (Equus caballus) (UniProt P81908). Nature of the data set: Inhibition of horse serum BuChE at 3 uM using butyrylthiocholine iodide as substrate preincubated for 15 mins followed by substrate addition measured after 10 mins by spectrophotometry based-Ellman's method.
Data set [5] concerns the target T1, Amine oxidase [flavin-containing] B. Nature of the data set: Reversible inhibition of recombinant human MAO-B assessed as residual activity at 4 times IC50 using kynuramine as substrate pre-incubated for 15 mins followed by 2 fold dilution of compound for 24 hrs and subsequent substrate addition measured after 20 mins by fluorescence assay relative to control.

For data set [6], the target named is T2, Amine oxidase [flavin-containing] A (Homo sapiens, UniProt P21397).
T2 sequence (P21397 whole entry): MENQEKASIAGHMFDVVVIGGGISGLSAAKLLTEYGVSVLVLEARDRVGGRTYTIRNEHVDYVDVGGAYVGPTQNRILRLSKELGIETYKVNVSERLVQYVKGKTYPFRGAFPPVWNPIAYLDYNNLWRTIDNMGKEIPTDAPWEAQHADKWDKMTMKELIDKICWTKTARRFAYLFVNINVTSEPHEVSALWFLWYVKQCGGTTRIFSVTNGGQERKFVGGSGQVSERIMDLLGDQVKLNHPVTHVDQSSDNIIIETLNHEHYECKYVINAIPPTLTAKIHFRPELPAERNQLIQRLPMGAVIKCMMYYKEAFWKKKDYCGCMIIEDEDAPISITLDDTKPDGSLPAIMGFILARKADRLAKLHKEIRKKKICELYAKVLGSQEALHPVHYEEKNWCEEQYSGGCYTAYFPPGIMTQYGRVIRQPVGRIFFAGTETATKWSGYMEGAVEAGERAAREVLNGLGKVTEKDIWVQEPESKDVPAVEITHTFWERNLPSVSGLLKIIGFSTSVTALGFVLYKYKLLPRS
Description: Inhibition of recombinant human MAO-A using kynuramine as substrate after 20 mins by fluorescence assay.

Data set [7] in a line: Antioxidant activity assessed as DPPH radical scavenging activity after 30 mins. It is filed as functional. A digest of the protocol: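 Sample added to 0.004% DPPH in methanol, kept 30 min in the dark at room temperature, absorbance read at 517 nm. IC50 taken as the concentration scavenging 50% of DPPH radicals; trolox as reference.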
For orientation: The DPPH test is a chemical assay of radical scavenging.

The nature of data set [8]: Antioxidant activity assessed as ABTS radical scavenging activity measured after 12 to 16 hrs. It is filed as functional. In outline: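 ABTS radical cation generated from 7 mM ABTS with 2.45 mM potassium persulphate, 12-16 h dark at room temperature, then diluted with methanol to A734 0.700 ± 0.02. Sample mixed with ABTS solution, 30 min at room temperature, absorbance read at 734 nm. IC50 = concentration scavenging 50% of radicals; trolox reference.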

Data set [9] has as its target T1, Amine oxidase [flavin-containing] B. Description: Competitive inhibition of recombinant human MAO-B using kynuramine as substrate pre-incubated for 15 mins followed by 2 fold compound dilution for 24 hrs and subsequent substrate addition measured after 20 mins by Lineweaver-Burk plot analysis. A digest of the protocol: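 20 min at 37 °C, NaOH stop, 4-hydroxyquinoline fluorescence read. Six Lineweaver-Burk plots; Ki from x-intercept of slope versus inhibitor concentration.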

Data set [10] is described as follows: Antioxidant activity assessed as cupric ion reducing activity after 30 mins by CUPRAC assay. It is filed as functional. In outline:
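Sample mixed with CuCl2 (10 mM), neocuproine (7.5 mM) and NH4Ac buffer (1 M, pH 7.0) stock reagents; blank lacks CuCl2. Absorbance at 450 nm after 30 min at room temperature, blank subtracted. Expressed as EC50.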

Data set [11] concerns the target T1, Amine oxidase [flavin-containing] B.

Chain of Cholinesterase (Equus caballus) (P81908 whole entry): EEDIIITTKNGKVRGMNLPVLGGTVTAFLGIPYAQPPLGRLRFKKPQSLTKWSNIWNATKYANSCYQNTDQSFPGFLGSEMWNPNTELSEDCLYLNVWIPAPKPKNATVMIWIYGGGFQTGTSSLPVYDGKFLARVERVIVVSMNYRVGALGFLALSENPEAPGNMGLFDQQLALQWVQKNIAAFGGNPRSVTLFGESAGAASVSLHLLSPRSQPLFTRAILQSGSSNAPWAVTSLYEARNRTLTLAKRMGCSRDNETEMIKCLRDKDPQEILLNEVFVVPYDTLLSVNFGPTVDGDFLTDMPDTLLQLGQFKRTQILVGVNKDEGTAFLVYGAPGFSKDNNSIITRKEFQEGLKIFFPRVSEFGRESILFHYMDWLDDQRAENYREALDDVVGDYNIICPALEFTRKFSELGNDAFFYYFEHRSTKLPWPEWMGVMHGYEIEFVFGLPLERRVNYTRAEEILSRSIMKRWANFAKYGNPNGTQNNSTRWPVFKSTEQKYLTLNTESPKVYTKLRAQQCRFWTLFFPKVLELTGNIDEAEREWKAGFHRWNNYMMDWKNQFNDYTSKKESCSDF

As a reminder, the EC50 is the concentration needed to bring the measured effect to its halfway point. As usually defined, the inhibition is the percentage by which the read-out fell short of the control. The IC50 is the point on the concentration scale where inhibition reaches its midpoint. Usually Ki stands for the equilibrium dissociation constant of an inhibitor or competing ligand from its target. For `C/C(=N/Nc1nc(-c2cccc([N+](=O)[O-])c2)cs1)C1CC1`, the results for the Activity in data set [1] and in [5] were 46% and 91%, respectively. Besides, the EC50 was determined as 470 µM in data set [2], 1470 µM in [3] and 530 µM in data set [10]. The inhibition in data set [4] was found to be 12.8%. In addition, the IC50 in data set [6] turned out to be 2.66 µM; in data set [7] it was 1260 µM; in data set [8] it was 1060 µM; in data set [11], 0.0053 µM. Moreover, the Ki in [9] stood at 0.0073 µM.

Consider `O=[N+]([O-])c1cccc(-c2csc(NN=C3CCCC3)n2)c1`, for which the EC50 in data set [2] was found to be 400 µM; in data set [3], 1340 µM; in [10], 510 µM. The inhibition in [4] turned out to be 12.4%. The IC50 amounted to 3.46 µM in data set [6], 1180 µM in [7], 1100 µM in data set [8] and 0.095 µM in [11].

As for `O=[N+]([O-])c1cccc(-c2csc(NN=C3CCCCCC3)n2)c1`, the EC50 in data set [2] came out at 420 µM; in data set [3] it was 1230 µM; in data set [10] it was 410 µM. This compound also yielded an inhibition in data set [4] of 7.11%. For the same compound, the IC50 in [6] was 1.59 µM; in data set [7], 1220 µM; in [8], 1070 µM; in [11], 0.0086 µM.

Regarding `CC(C)=NNc1nc(-c2cccc([N+](=O)[O-])c2)cs1`, the EC50 was 340 µM in data set [2], 1750 µM in data set [3] and 510 µM in data set [10]. For the same compound, the inhibition in data set [4] was 12.8%. The IC50 in [6] amounted to 1.07 µM; in data set [7], 1160 µM; in data set [8], 1070 µM; in data set [11] it was 0.716 µM.

For `CCC/C(CC)=N\Nc1nc(-c2cccc([N+](=O)[O-])c2)cs1`, the EC50 in data set [2] amounted to 390 µM; in [3] it was 1250 µM; in [10], 530 µM. The compound also registered an inhibition in [4] of 11%. Besides, the IC50 in data set [6] came to 4.86 µM; in [7] it was 1230 µM; in data set [8], 1040 µM; in data set [11], 0.189 µM.

In the case of `CC1CCC(=NNc2nc(-c3cccc([N+](=O)[O-])c3)cs2)CC1` (centres undefined), the EC50 in data set [2] is 390 µM; in data set [3], 1130 µM; in data set [10] it was 390 µM. In addition, the inhibition in [4] was 4.87%. In addition, the IC50 in data set [6] came out at 4.25 µM; in [7] it was 1180 µM; in [8], 1090 µM; in [11], 0.237 µM.

As for `CCC(CC)=NNc1nc(-c2cccc([N+](=O)[O-])c2)cs1`, the EC50 in data set [2] is 340 µM; in data set [3], 1100 µM; in data set [10] it was 460 µM. For the same compound, in [4], the inhibition is 7.45%. Besides, the IC50 in data set [6] turned out to be 24.3 µM; in data set [7] it was 1130 µM; in data set [8], 1040 µM; in data set [11], 0.053 µM.
